{"source": "ChEMBL document CHEMBL1133544", "about": "“Formaldehyde-induced alkylation of a 2'-aminoglucose rebeccamycin derivative to both A.T and G.C base pairs in DNA” (J Med Chem, 2000)", "key": {"[1]": {"assay": "Delta Tm value ( Tmdrug-DNA )-TmDNA ) was obtained for the covalently cross-linked compound in the presence of formaldehyde using twice of poly(dA-dT) at 0.1 M", "type": "ADME", "procedure,_shortened": "(§1)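 The preformed drug–nucleic acid complex, at the stated drug/DNA ratio, was treated with HCHO before melting. Melting was done in BPE buffer pH 7.0 with 20 μM nucleotide, monitored at 260 nm, heating 20–100 °C at 1 °C/min. Tm is the hyperchromic transition midpoint, and ΔTm is taken relative to free nucleic acid. Each drug concentration was run in duplicate.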"}, "[2]": {"assay": "Delta Tm value ( Tmdrug-DNA )-TmDNA ) was obtained for the covalently cross-linked compound in the presence of formaldehyde using twice of poly(dA-dT) at 0.05 M", "type": "ADME", "procedure,_shortened": "as §1"}, "[3]": {"assay": "Delta Tm value (Tm(drug-DNA)-Tm(DNA)) was determined for the covalently cross-linked compound in the presence of formaldehyde using calf thymus DNA at 0.05 M", "type": "ADME", "conditions": "cattle", "procedure,_shortened": "as §1"}, "[4]": {"assay": "Delta Tm value ( Tmdrug-DNA )-TmDNA ) was obtained for the covalently cross-linked compound in the presence of formaldehyde using twice of poly(dA-dT) at 0.5 M", "type": "ADME", "procedure,_shortened": "as §1"}, "[5]": {"test_system": "poly(dA-dC)·poly(dG-dT) (synthetic)", "assay": "Delta Tm value ( Tmdrug-DNA )-TmDNA ) was obtained for the covalently cross-linked compound in the absence of formaldehyde using poly(dA-dC).poly(dG-dT) at 0.05 M", "conditions": "in vitro"}, "Bos taurus [6]": {"organism": "Bos taurus", "assay": "Delta Tm value ( Tmdrug-DNA )-TmDNA ) was obtained for the covalently cross-linked compound in the absence of formaldehyde using calf thymus DNA at 0.1 M", "type": "ADME", "conditions": "cattle", "procedure,_shortened": "(§2)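 Drug added to nucleic acid at the stated drug/DNA ratio with no HCHO, in BPE buffer pH 7.0 (6 mM Na2HPO4, 2 mM NaH2PO4, 1 mM EDTA). DNA or polynucleotide at 20 μM nucleotide. Absorbance read at 260 nm while heating 20–100 °C at 1 °C/min. Tm taken as the midpoint of the hyperchromic transition; ΔTm = Tm(drug–DNA) − Tm(DNA). Duplicate determinations at each drug concentration.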"}, "[7]": {"test_system": "[poly(dA-dT)]2 (synthetic)", "assay": "Delta Tm value ( Tmdrug-DNA )-TmDNA ) was obtained for the covalently cross-linked compound in the absence of formaldehyde using twice of poly(dA-dT) at 0.25 M", "conditions": "in vivo"}, "[8]": {"assay": "Delta Tm value ( Tmdrug-DNA )-TmDNA ) was obtained for the covalently cross-linked compound in the presence of formaldehyde using poly(dA-dC).poly(dG-dT) at 0.25 M", "type": "ADME", "procedure,_shortened": "as §1"}, "[9]": {"test_system": "[poly(dA-dT)]2 (synthetic)", "assay": "Delta Tm value ( Tmdrug-DNA )-TmDNA ) was obtained for the covalently cross-linked compound in the absence of formaldehyde using twice of poly(dA-dT) at 0.05 M", "conditions": "in vivo"}, "[10]": {"assay": "Delta Tm value ( Tmdrug-DNA )-TmDNA ) was obtained for the covalently cross-linked compound in the absence of formaldehyde using calf thymus DNA.", "type": "ADME", "conditions": "cattle", "procedure,_shortened": "as §2"}, "[11]": {"test_system": "poly(dA-dC)·poly(dG-dT) (synthetic)", "assay": "Delta Tm value ( Tmdrug-DNA )-TmDNA ) was obtained for the covalently cross-linked compound in the absence of formaldehyde using poly(dA-dC).poly(dG-dT) at 0.1 M", "conditions": "in vitro"}, "[12]": {"assay": "Delta Tm value (Tm(drug-DNA)-Tm(DNA)) was obtained for the covalently cross-linked compound in the absence of formaldehyde using twice of poly(dI-dC)", "type": "ADME", "procedure,_shortened": "as §2"}, "Bos taurus [13]": {"organism": "Bos taurus", "assay": "Delta Tm value ( Tmdrug-DNA )-TmDNA ) was obtained for the covalently cross-linked compound in the presence of formaldehyde using calf thymus DNA at 0.25 M", "type": "ADME", "conditions": "cattle", "procedure,_shortened": "as §1"}, "[14]": {"assay": "Delta Tm value (Tm(drug-DNA)-Tm(DNA)) was obtained for the covalently cross-linked compound in the absence of formaldehyde using twice of poly(dI-dC) at 0.25 M", "type": "ADME", "procedure,_shortened": "as §2"}, "[15]": {"assay": "Delta Tm value (Tm(drug-DNA)-Tm(DNA)) was determined for the covalently cross-linked compound in the presence of formaldehyde using twice of poly(dI-dC) at 0.25 M", "type": "ADME", "procedure,_shortened": "as §1"}, "[16]": {"assay": "Delta Tm value ( Tmdrug-DNA )-TmDNA ) was obtained for the covalently cross-linked compound in the presence of formaldehyde using twice of poly(dA-dT) at 0.25 M", "type": "ADME", "procedure,_shortened": "as §1"}, "Bos taurus [17]": {"organism": "Bos taurus", "assay": "Delta Tm value ( Tmdrug-DNA )-TmDNA ) was obtained for the covalently cross-linked compound in the presence of formaldehyde using calf thymus DNA at 0.5 M", "type": "ADME", "conditions": "cattle", "procedure,_shortened": "as §1"}, "Bos taurus [18]": {"organism": "Bos taurus", "assay": "Delta Tm value ( Tmdrug-DNA )-TmDNA ) was obtained for the covalently cross-linked compound in the presence of formaldehyde using calf thymus DNA.", "type": "ADME", "conditions": "cattle", "procedure,_shortened": "as §1"}, "[19]": {"assay": "Delta Tm value (Tm(drug-DNA)-Tm(DNA)) was obtained for the covalently cross-linked compound in the absence of formaldehyde using twice of poly(dI-dC) at 0.05 M", "type": "ADME", "procedure,_shortened": "as §2"}, "[20]": {"assay": "Delta Tm value ( Tmdrug-DNA )-TmDNA ) was obtained for the covalently cross-linked compound in the presence of formaldehyde using poly(dA-dC).poly(dG-dT) at 0.1 M", "type": "ADME", "procedure,_shortened": "as §1"}, "[21]": {"test_system": "poly(dA-dC)·poly(dG-dT) (synthetic)", "assay": "Delta Tm value ( Tmdrug-DNA )-TmDNA ) was obtained for the covalently cross-linked compound in the absence of formaldehyde using poly(dA-dC).poly(dG-dT)", "conditions": "in vitro"}, "[22]": {"assay": "Delta Tm value ( Tmdrug-DNA )-TmDNA ) was obtained for the covalently cross-linked compound in the presence of formaldehyde using twice of poly(dA-dT)", "type": "ADME", "procedure,_shortened": "as §1"}, "[23]": {"test_system": "[poly(dA-dT)]2 (synthetic)", "assay": "Delta Tm value ( Tmdrug-DNA )-TmDNA ) was obtained for the covalently cross-linked compound in the absence of formaldehyde using twice of poly(dA-dT) at 0.1 M", "conditions": "in vivo"}, "[24]": {"assay": "Delta Tm value ( Tmdrug-DNA )-TmDNA ) was obtained for the covalently cross-linked compound in the presence of formaldehyde using poly(dA-dC).poly(dG-dT) at 0.05 M", "type": "ADME", "procedure,_shortened": "as §1"}, "[25]": {"assay": "Delta Tm value ( Tmdrug-DNA )-TmDNA ) was obtained for the covalently cross-linked compound in the presence of formaldehyde using twice of poly(dI-dC) at 0.05 M", "type": "ADME", "procedure,_shortened": "as §1"}, "Bos taurus [26]": {"organism": "Bos taurus", "assay": "Delta Tm value ( Tmdrug-DNA )-TmDNA ) was obtained for the covalently cross-linked compound in the absence of formaldehyde using calf thymus DNA at 1 M", "type": "ADME", "conditions": "cattle", "procedure,_shortened": "as §2"}, "Bos taurus [27]": {"organism": "Bos taurus", "assay": "Delta Tm value ( Tmdrug-DNA )-TmDNA ) was obtained for the covalently cross-linked compound in the absence of formaldehyde using calf thymus DNA at 0.25 M", "type": "ADME", "conditions": "cattle", "procedure,_shortened": "as §2"}, "Bos taurus [28]": {"organism": "Bos taurus", "assay": "Delta Tm value ( Tmdrug-DNA )-TmDNA ) was obtained for the covalently cross-linked compound in the absence of formaldehyde using calf thymus DNA at 0.05 M", "type": "ADME", "conditions": "cattle", "procedure,_shortened": "as §2"}, "Bos taurus [29]": {"organism": "Bos taurus", "assay": "Delta Tm value ( Tmdrug-DNA )-TmDNA ) was obtained for the covalently cross-linked compound in the presence of formaldehyde using calf thymus DNA at 1 M", "type": "ADME", "conditions": "cattle", "procedure,_shortened": "as §1"}, "[30]": {"test_system": "poly(dA-dC)·poly(dG-dT) (synthetic)", "assay": "Delta Tm value ( Tmdrug-DNA )-TmDNA ) was obtained for the covalently cross-linked compound in the absence of formaldehyde using poly(dA-dC).poly(dG-dT) at 0.25 M", "conditions": "in vitro"}, "[31]": {"test_system": "[poly(dA-dT)]2 (synthetic)", "assay": "Delta Tm value ( Tmdrug-DNA )-TmDNA ) was obtained for the covalently cross-linked compound in the absence of formaldehyde using twice of poly(dA-dT)", "conditions": "in vivo"}, "[32]": {"test_system": "poly(dA-dC)·poly(dG-dT) (synthetic)", "assay": "Delta Tm value ( Tmdrug-DNA )-TmDNA ) was obtained for the covalently cross-linked compound in the presence of formaldehyde using poly(dA-dC).poly(dG-dT)", "conditions": "in vitro"}, "Bos taurus [33]": {"organism": "Bos taurus", "assay": "Delta Tm value ( Tmdrug-DNA )-TmDNA ) was obtained for the covalently cross-linked compound in the presence of formaldehyde using calf thymus DNA at 0.1 M", "type": "ADME", "conditions": "cattle", "procedure,_shortened": "as §1"}, "Bos taurus [34]": {"organism": "Bos taurus", "assay": "Delta Tm value ( Tmdrug-DNA )-TmDNA ) was obtained for the covalently cross-linked compound in the absence of formaldehyde using calf thymus DNA at 0.5 M", "type": "ADME", "conditions": "cattle", "procedure,_shortened": "as §2"}}, "note": "Values joined by “and” are separate entries in the source; they are usually repeats but may differ in a detail not shown here. Identical values can stand only once.", "data": [{"smiles": "COC1C(CO)OC(n2c3ccccc3c3c4c(c5c6ccccc6[nH]c5c32)C(=O)N(N)C4=O)C(N)C1O", "note": "(centres undefined)", "values": [{"measurement": "Delta Tm", "setting": "[1]", "result": 11.9, "unit": "°C"}, {"measurement": "Delta Tm", "setting": "[2]", "result": 5.9, "unit": "°C"}, {"measurement": "Delta Tm", "setting": "[3]", "result": 6, "unit": "°C"}, {"measurement": "Delta Tm", "setting": "[4]", "result": 50.8, "unit": "°C"}, {"measurement": "Delta Tm", "setting": "[5]", "result": 1, "unit": "°C"}, {"measurement": "Delta Tm", "setting": "Bos taurus [6]", "result": 4, "unit": "°C"}, {"measurement": "Delta Tm", "setting": "[7]", "result": 4.8, "unit": "°C"}, {"measurement": "Delta Tm", "setting": "[8]", "result": 21.2, "unit": "°C"}, {"measurement": "Delta Tm", "setting": "[9]", "result": 2, "unit": "°C"}, {"measurement": "Delta Tm", "setting": "[10]", "result": 0, "unit": "°C"}, {"measurement": "Delta Tm", "setting": "[11]", "result": 1.8, "unit": "°C"}, {"measurement": "Delta Tm", "setting": "[12]", "result": "0 °C and -1 °C"}, {"measurement": "Delta Tm", "setting": "Bos taurus [13]", "result": 22.3, "unit": "°C"}, {"measurement": "Delta Tm", "setting": "[14]", "result": 8.9, "unit": "°C"}, {"measurement": "Delta Tm", "setting": "[15]", "result": 10, "unit": "°C"}, {"measurement": "Delta Tm", "setting": "[16]", "result": 31, "unit": "°C"}, {"measurement": "Delta Tm", "setting": "Bos taurus [17]", "result": 26.2, "unit": "°C"}, {"measurement": "Delta Tm", "setting": "Bos taurus [18]", "result": 0, "unit": "°C"}, {"measurement": "Delta Tm", "setting": "[19]", "result": 2, "unit": "°C"}, {"measurement": "Delta Tm", "setting": "[20]", "result": 12.4, "unit": "°C"}, {"measurement": "Delta Tm", "setting": "[21]", "result": 0, "unit": "°C"}, {"measurement": "Delta Tm", "setting": "[22]", "result": 0, "unit": "°C"}, {"measurement": "Delta Tm", "setting": "[23]", "result": 3, "unit": "°C"}, {"measurement": "Delta Tm", "setting": "[24]", "result": 6.7, "unit": "°C"}, {"measurement": "Delta Tm", "setting": "[25]", "result": 3.1, "unit": "°C"}, {"measurement": "Delta Tm", "setting": "Bos taurus [26]", "result": 6.7, "unit": "°C"}, {"measurement": "Delta Tm", "setting": "Bos taurus [27]", "result": 6.7, "unit": "°C"}, {"measurement": "Delta Tm", "setting": "Bos taurus [28]", "result": 2, "unit": "°C"}, {"measurement": "Delta Tm", "setting": "Bos taurus [29]", "result": 28.7, "unit": "°C"}, {"measurement": "Delta Tm", "setting": "[30]", "result": 2.9, "unit": "°C"}, {"measurement": "Delta Tm", "setting": "[31]", "result": 0, "unit": "°C"}, {"measurement": "Delta Tm", "setting": "[32]", "result": -2, "unit": "°C"}, {"measurement": "Delta Tm", "setting": "Bos taurus [33]", "result": 11.9, "unit": "°C"}, {"measurement": "Delta Tm", "setting": "Bos taurus [34]", "result": 6.5, "unit": "°C"}]}]}
